ChEMBL document CHEMBL3826935, “Synthesis and Pharmacology of (Pyridin-2-yl)methanol Derivatives as Novel and Selective Transient Receptor Potential Vanilloid 3 Antagonists” (J Med Chem, 2016)

Experiments:
Rattus norvegicus [1] = organism: Rattus norvegicus; assay: Cardiotoxicity in rat assessed as increase in mean arterial pressure; type: toxicity, organism-based, Artery; details: in vivo
[2] = molecular target: T1, Nuclear receptor subfamily 1 group I member 2 (Homo sapiens, UniProt O75469); assay: Activation of human PXR; type: ADME; details: human
T1 sequence (O75469 whole entry): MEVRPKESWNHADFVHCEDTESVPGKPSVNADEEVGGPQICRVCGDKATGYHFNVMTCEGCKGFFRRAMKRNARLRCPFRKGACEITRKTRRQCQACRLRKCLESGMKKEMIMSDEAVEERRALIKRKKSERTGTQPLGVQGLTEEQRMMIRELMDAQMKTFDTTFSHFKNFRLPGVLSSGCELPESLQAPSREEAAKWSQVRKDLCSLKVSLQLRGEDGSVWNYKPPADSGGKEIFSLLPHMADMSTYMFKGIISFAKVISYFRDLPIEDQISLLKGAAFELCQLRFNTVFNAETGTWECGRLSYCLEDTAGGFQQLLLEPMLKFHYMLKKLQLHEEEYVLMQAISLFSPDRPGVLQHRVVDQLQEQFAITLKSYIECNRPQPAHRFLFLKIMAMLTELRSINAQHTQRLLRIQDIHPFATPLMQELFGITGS

Liver microsome [3] = assay: Unbound intrinsic clearance in rat liver microsomes after 5 hrs by LC-MS/MS analysis; type: ADME
Summary of the method: (§1)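 Microsomal stability run in an automated high-throughput plate format. Intrinsic clearance corrected for nonspecific microsomal binding using measured unbound fraction (fu,mic), reported as unbound Clint in L/h/kg.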

[4] = molecular target: T2, Transient receptor potential cation channel subfamily V member 3 (Homo sapiens) (UniProt Q8NET8); assay: Antagonist activity at human TRPV3 expressed in recombinant HEK293 cells assessed as inhibition of 2-APB induced calcium flux by FLIPR analysis; type: cell-based
T2 sequence (whole entry): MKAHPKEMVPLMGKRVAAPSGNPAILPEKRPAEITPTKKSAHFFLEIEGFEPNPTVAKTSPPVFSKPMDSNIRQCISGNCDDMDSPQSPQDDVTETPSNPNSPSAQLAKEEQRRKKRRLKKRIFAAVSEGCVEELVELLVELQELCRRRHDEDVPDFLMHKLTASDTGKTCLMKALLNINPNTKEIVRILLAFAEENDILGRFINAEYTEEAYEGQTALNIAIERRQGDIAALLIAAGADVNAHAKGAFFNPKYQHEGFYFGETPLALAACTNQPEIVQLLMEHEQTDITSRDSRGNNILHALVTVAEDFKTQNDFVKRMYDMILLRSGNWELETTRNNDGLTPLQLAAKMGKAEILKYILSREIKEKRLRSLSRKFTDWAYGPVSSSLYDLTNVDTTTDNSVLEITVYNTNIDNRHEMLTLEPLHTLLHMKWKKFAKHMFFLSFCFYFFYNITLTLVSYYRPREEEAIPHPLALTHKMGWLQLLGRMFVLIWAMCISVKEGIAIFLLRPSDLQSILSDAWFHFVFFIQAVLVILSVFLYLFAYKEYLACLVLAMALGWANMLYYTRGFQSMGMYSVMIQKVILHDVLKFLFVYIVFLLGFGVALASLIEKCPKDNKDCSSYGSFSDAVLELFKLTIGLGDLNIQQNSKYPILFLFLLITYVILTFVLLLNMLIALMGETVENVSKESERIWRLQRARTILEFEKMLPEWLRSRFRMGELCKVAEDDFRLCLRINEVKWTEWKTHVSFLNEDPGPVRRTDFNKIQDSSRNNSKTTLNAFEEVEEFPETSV
Summary of the method: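 HEK293 cells stably expressing human TRPV3 (I25V variant), plated the day before in DMEM + 10% FBS at 37 °C, 5% CO2. Calcium 4 dye loaded in Ca/Mg-free HEPES D-PBS pH 7.4 for 1–2 h at room temperature. Compound dilutions added with 3 min baseline, then 2-APB at 60 µM final; Ca2+ flux read 3 min on FLIPR. Kb from at least duplicates, averaged across independent runs.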

Rattus norvegicus [5] = organism: Rattus norvegicus; assay: Cardiotoxicity in rat assessed as increase in cardiac contractility at plasma concentration of 4.7 ug/ml; type: toxicity, organism-based
Liver microsome [6] = assay: Unbound intrinsic clearance in human liver microsomes after 5 hrs by LC-MS/MS analysis; type: ADME; summary of the method: as §1

| Activity [2] | CL free (Liver microsome [3]) | Kb [4] | CL free (Liver microsome [6]) | SMILES | Activity (Rattus norvegicus [1]) | Activity (Rattus norvegicus [5]) |
| --- | --- | --- | --- | --- | --- | --- |
| Not Active | 150 mL/min/kg | 840 nM | 50 mL/min/kg | C[C@]1(O)C[C@@](c2ccc(C(F)(F)F)cc2)([C@H](O)c2ccccn2)C1 | Non-toxic | Non-toxic |
| Not Active | 50 mL/min/kg | 60 nM | 33 mL/min/kg | O[C@H](c1ccccn1)[C@]1(c2ccnc(C(F)(F)F)c2)C[C@H](O)C1 | Non-toxic | Non-toxic |
| – | 2980 mL/min/kg | 43 nM | 383 mL/min/kg | O[C@H](c1ccccn1)[C@@]1(c2ccc(Cl)c(Cl)c2)CCCO1 | – | – |
| – | 1000 mL/min/kg | 380 nM | 217 mL/min/kg | O[C@H](c1ccccn1)[C@@]1(c2ccc(Cl)c(Cl)c2)CCO1 | – | – |
| – | 120 mL/min/kg | 6630 nM | 50 mL/min/kg | CN1CC(c2ccc(C(F)(F)F)cc2)(C(O)c2ccccn2)C1 (stereo unspecified) | – | – |
| Not Active | 100 mL/min/kg | 1510 nM | 50 mL/min/kg | C[C@]1(O)C[C@](c2ccc(OC(F)(F)F)cc2)([C@H](O)c2ccccn2)C1 | Non-toxic | Non-toxic |
| – | 1720 mL/min/kg | 80 nM | 2220 mL/min/kg | O[C@H](c1ccccn1)C1(c2cccc(OC(F)(F)F)c2)CCC1 | – | – |
| – | 3170 mL/min/kg | 910 nM | 767 mL/min/kg | OC(c1ccc(F)cn1)C1(c2ccc(Cl)c(Cl)c2)CCC1 (racemic) | – | – |
| Not Active | 50 mL/min/kg | 2240 nM | 50 mL/min/kg | O[C@H](c1ccccn1)[C@]1(c2ccc(C(F)(F)F)cc2)C[C@H](O)C1 | Non-toxic | Non-toxic |
| – | 6330 mL/min/kg | 3400 nM | 1670 mL/min/kg | CC(O)(c1ccccn1)C1(c2ccc(Cl)c(Cl)c2)CCC1 (racemic) | – | – |
| – | 417 mL/min/kg | 7370 nM | 130 mL/min/kg | OC(c1ccccn1)C1(c2ccc(Cl)c(Cl)c2)COC1 (stereo unspecified) | – | – |
| – | 350 mL/min/kg | 610 nM | 400 mL/min/kg | O[C@@]1(c2ccccn2)CC[C@H](c2ccc(C(F)(F)F)cc2)C1 | – | – |
| Not Active | 200 mL/min/kg | 280 nM | 167 mL/min/kg | C[C@]1(O)C[C@@](c2cccc(OC(F)(F)F)c2)([C@H](O)c2ccccn2)C1 | Non-toxic | Non-toxic |
| Not Active | 130 mL/min/kg | 330 nM | 67 mL/min/kg | C[C@]1(O)C[C@@](c2ccc(OC(F)(F)F)cc2)([C@H](O)c2ccccn2)C1 | Non-toxic | Non-toxic |
| – | 483 mL/min/kg | 1540 nM | 100 mL/min/kg | OC(c1ncccn1)C1(c2ccc(OC(F)(F)F)cc2)CCC1 (racemic) | – | – |
| – | 7670 mL/min/kg | 130 nM | 383 mL/min/kg | O[C@]1(c2ccccn2)CC[C@@H](c2ccc(C(F)(F)F)cc2)C1 | – | – |
| – | 1050 mL/min/kg | 140 nM | 333 mL/min/kg | O[C@H](c1ccccn1)C1(c2ccc(OC(F)(F)F)cc2)CCC1 | – | – |
| Not Active | 50 mL/min/kg | 1870 nM | 33 mL/min/kg | O[C@H](c1ccccn1)[C@]1(c2ccc(C(F)(F)F)cc2)C[C@@H](O)C1 | Non-toxic | Non-toxic |
| Not Active | 100 mL/min/kg | 210 nM | 50 mL/min/kg | O[C@H](c1ccccn1)[C@]1(c2cccc(C(F)(F)F)c2)C[C@@H](O)C1 | Non-toxic | Non-toxic |

| Activity [2] | CL free (Liver microsome [3]) | Kb [4] | CL free (Liver microsome [6]) | SMILES | Activity (Rattus norvegicus [1]) | Activity (Rattus norvegicus [5]) |
| --- | --- | --- | --- | --- | --- | --- |
| – | 150 mL/min/kg | 2460 nM | 120 mL/min/kg | C[C@]1(c2ccc(OC(F)(F)F)cc2)C[C@@](O)(c2ccccn2)CO1 | – | – |
| Not Active | 217 mL/min/kg | 80 nM | 120 mL/min/kg | O[C@H](c1ccccn1)[C@]1(c2cccc(OC(F)(F)F)c2)C[C@@H](O)C1 | Non-toxic | Non-toxic |
| Not Active | 67 mL/min/kg | 1550 nM | 33 mL/min/kg | C[C@]1(O)C[C@](c2cccc(C(F)(F)F)c2)([C@H](O)c2ccccn2)C1 | Non-toxic | Non-toxic |
| – | 50 mL/min/kg | 150 nM | 67 mL/min/kg | O[C@H](c1ccccn1)[C@]1(c2ccc(Cl)c(Cl)c2)CCO1 | – | – |
| Not Active | 317 mL/min/kg | 300 nM | 150 mL/min/kg | C[C@]1(O)C[C@@](c2cccc(C(F)(F)F)c2)([C@H](O)c2ccccn2)C1 | Non-toxic | Non-toxic |
| – | 1830 mL/min/kg | 550 nM | 1230 mL/min/kg | OC(c1ccccn1)C1(c2ccccc2OC(F)(F)F)CCC1 (racemic) | – | – |
| Not Active | 50 mL/min/kg | 4270 nM | 67 mL/min/kg | C[C@]1(O)C[C@@](c2ccnc(C(F)(F)F)c2)([C@H](O)c2ccccn2)C1 | Non-toxic | Non-toxic |
| – | 3000 mL/min/kg | 610 nM | 833 mL/min/kg | OC(c1ncccc1F)C1(c2ccc(Cl)c(Cl)c2)CCC1 (racemic) | – | – |
| – | 333 mL/min/kg | 1120 nM | 67 mL/min/kg | C[C@@]1(c2ccc(OC(F)(F)F)cc2)C[C@@](O)(c2ccccn2)CO1 (single isomer, unassigned) | – | – |
| Not Active | 120 mL/min/kg | 40 nM | 150 mL/min/kg | O[C@H](c1ccccn1)[C@]1(c2cccc(OC(F)(F)F)c2)C[C@H](O)C1 | Non-toxic | Non-toxic |
| – | 383 mL/min/kg | 1710 nM | 217 mL/min/kg | C[C@@]1(c2ccc(OC(F)(F)F)cc2)C[C@](O)(c2ccccn2)CO1 | – | – |
| – | 983 mL/min/kg | 630 nM | 417 mL/min/kg | OC(c1ccccn1)C1(c2ccc(Cl)c(Cl)c2)CCOC1 (stereo unspecified) | – | – |
| – | 833 mL/min/kg | 370 nM | 267 mL/min/kg | O[C@H](c1ncccn1)C1(c2ccc(Cl)c(Cl)c2)CCC1 | – | – |
| – | 3850 mL/min/kg | 640 nM | 533 mL/min/kg | OC(c1cc(F)ccn1)C1(c2ccc(Cl)c(Cl)c2)CCC1 (racemic) | – | – |
| – | 1430 mL/min/kg | 540 nM | 333 mL/min/kg | O[C@]1(c2ccccn2)CC[C@H](c2ccc(C(F)(F)F)cc2)C1 | – | – |
| – | 2520 mL/min/kg | 240 nM | 150 mL/min/kg | O[C@@]1(c2ccccn2)CC[C@@H](c2ccc(C(F)(F)F)cc2)C1 | – | – |
| – | – | 470 nM | – | O[C@H](c1ccccn1)[C@]1(c2ccc(Cl)c(Cl)c2)CCCO1 | – | – |
| – | 50 mL/min/kg | 6680 nM | 33 mL/min/kg | OC(c1ccccn1)C1(c2ccc(C(F)(F)F)cc2)CNC1 (stereo unspecified) | – | – |
| – | 850 mL/min/kg | 80 nM | 250 mL/min/kg | O[C@H](c1ccccn1)C1(c2ccc(Cl)c(Cl)c2)CC(F)(F)C1 | – | – |
